The list is not random: actives were taken first. Their share in the collection is about 2.2%.
Calb biofilm kill: kills Candida albicans biofilms | C. albicans biofilm + clotrimazole, Alamar Blue | inhibition, % at 6 µM | 85,000 tested, 0.14% active | AID 834;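 active = inhibition above 20%; inactive = inhibition below 20%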;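 also: preformed 24 hr biofilms exposed to compound for 48 hr; 0% = biofilm without compound and 100% = blank killed by clotrimazole plus chlorhexidine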
RORa activator: activates the human nuclear receptor RORA; CHO-K1 Gal4-RORA LBD luciferase reporter, luminescence; percent increase over mock-subtracted basal signal; 65,000 tested, 1.5% active; activation, % at 10 µM;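 active = activation above the mean of all tested compounds plus 3 SD, cut at about 49% in these data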;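 also: 0% = DMSO-treated RORA cells and 100% = added signal equal to DMSO minus mock-transfected cells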
CD11b adhes inh: blocks human CD11b/CD18 adhesion to fibrinogen; K562 CD11b/CD18 adhesion to fibrinogen, ATPlite luminescence; Mn2+ added to activate the integrin; AID 1497; P05107+P11215; 93,000 tested, 0.54% active; inhibition, % at 10 µM;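 active = primary inhibition of 50% or more at 10 µM, then 40% or more on retest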
CD11b adhes enh: increases human CD11b/CD18 adhesion to fibrinogen. P05107+P11215. K562 CD11b/CD18 adhesion to fibrinogen, ATPlite luminescence. activation, % at 10 µM. 93,000 tested, 0.07% active;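 active = 10 µM primary screen giving 50% or more activity, confirmed by 40% or more on retest at that dose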
SF1 activator: SF-1 (human) activation; activation, % at 10 µM; Q13285; 65,000 tested, 1.9% active; CHO-K1 Gal4-SF-1 LBD luciferase reporter; % increase over DMSO SF-1-specific signal;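 active = activation above the mean activation of all tested compounds plus 3 SD, cut at about 50% in these data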
Target sequence (Q13285 whole entry, looked up, the tested form may be a part): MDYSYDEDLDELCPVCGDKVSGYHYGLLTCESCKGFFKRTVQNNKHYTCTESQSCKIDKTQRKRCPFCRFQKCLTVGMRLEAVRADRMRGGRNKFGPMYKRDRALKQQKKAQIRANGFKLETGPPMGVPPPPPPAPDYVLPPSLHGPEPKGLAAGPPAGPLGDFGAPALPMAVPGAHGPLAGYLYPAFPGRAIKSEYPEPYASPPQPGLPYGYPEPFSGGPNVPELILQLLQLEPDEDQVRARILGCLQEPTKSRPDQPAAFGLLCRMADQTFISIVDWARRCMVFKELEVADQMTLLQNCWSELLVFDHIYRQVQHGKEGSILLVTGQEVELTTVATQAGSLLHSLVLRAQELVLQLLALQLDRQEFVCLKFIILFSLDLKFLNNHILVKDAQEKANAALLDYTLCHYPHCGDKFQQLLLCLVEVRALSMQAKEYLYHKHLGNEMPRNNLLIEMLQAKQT
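Test system: CHO-K1 cells co-transfected with Gal4 DBD–human SF-1 LBD, 5xGal4 luciferase reporter. Quantity: 4,000 cells per well. Compound: 10 µM only. Incubation: compound added 1 h post-seeding, 20 h exposure at 37 °C, 5% CO2. Detection: SteadyLite luciferase luminescence. Replication: one test per compound.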
MT1-MMP txn act: activates MT1-MMP transcription; activation factor at 10 µM; 86,000 tested, 0.16% active; HT1080 MT1-MMP promoter luciferase reporter, luminescence, overnight; stronger effect = higher value;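 active = activation factor of at least 2 for MT1-MMP transcription at 10 µM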
* marks the source's active call; other numbers are inactive results; . = not tested or not shown.

SMILES | Calb biofilm kill | RORa activator | CD11b adhes inh | CD11b adhes enh | SF1 activator | MT1-MMP txn act
O=C(Nc1nc(=S)ss1)c1ccc(Cl)cc1Cl | -4.2 | . | 113.8* | -7.4 | . | 1.1
COc1ccc(C(CC(=O)O)NS(=O)(=O)c2ccc(C)cc2)cc1 (stereo not given) | 2.6 | . | 51.3* | 0.2 | . | 1
Cc1oc2c(c1C(=O)c1ccccc1)C(=O)C(=O)c1ccccc1-2 | 0.7 | . | . | . | . | 0
Cc1ccccc1Nc1nc(N)nc(COC(=O)c2cccn2C)n1 | 5.1 | 60.3* | -8.0 | -1.6 | 65.5* | 1.4
CCn1c(SCC(=O)c2cccs2)nnc1-c1ccco1 | 7.2 | 6.7 | -15.1 | 2.9 | 53.6* | 1.3
CCOc1ccc(Br)cc1CC(=O)O | 6.1 | 10.3 | . | . | -6.2 | 1
Cc1cccc(-n2ncc3c(N4CC(C)CC(C)C4)ncnc32)c1 (stereo not given) | 6.8 | 46.9 | 8.8 | -4.6 | 50.7* | 1.2
Nc1cc(=O)[nH]c(SCc2ccc(Cl)cc2)n1 | -2.2 | . | 4.3 | 0.3 | . | 1.1
COC(=O)c1ccc(C(/C=C/[C@@H](C)C(=O)NCCN2CCCC2)NC(=O)OCc2ccccc2)cc1 (stereo not given in full) | . | . | . | . | . | 1.1
O=C(Nc1ccc(Cn2cccn2)cc1)c1ccc(COc2cccc(Br)c2)cc1 | . | . | 24.6 | 6.1 | . | .
O=C(NCc1cccnc1)C1CC(=O)N(CCc2ccccc2)C1 (stereo not given) | 10.2 | . | -13.0 | 0.1 | . | .
Cc1ccc(S(=O)(=O)CC2CSc3nc4ccccc4n32)cc1 (stereo not given) | . | . | 92.8* | -11.7 | . | .
CCOC(=O)c1ccc(CNC(=O)c2cc3cccc(OC)c3oc2=O)o1 | 3.0 | -7.8 | . | . | -15.7 | 1.1
O=C(Cc1ccc(Br)cc1)OCC(=O)N1CCc2ccccc2C1 | . | . | 3.2 | -0.8 | . | .
CC(C)(C)NC(=O)COC(=O)/C=C/c1ccc(F)cc1 | . | . | 0.6 | -0.4 | . | .
COC(=O)CSc1nc2cc(C)ccc2cc1C#N | -3.2 | 17.0 | -9.9 | 2.1 | 100.0* | 2*
COC(=O)C1CC1C(NC(=O)[C@@H]1CCCN1)c1ccccc1 (stereo not given in full) | . | . | . | . | . | 1.2
Cn1c(CNc2ccc(Cl)cc2)nc2ccccc21 | 5.2 | 36.9 | 15.6 | 1.3 | 59.0* | 1.6
CCn1nc(C)c(/C=N/NC(=O)c2ccc3c(c2)c(C)c(C)n3Cc2ccccc2)c1C | . | . | 7.9 | 1.3 | . | .
O=C(Nc1ccccc1)c1cnc[nH]1 | . | 28.4 | -3.7 | 2.3 | 56.8* | 1.5
Cc1csc2nc(CSc3nc4ccccc4o3)cn12 | -0.6 | -5.4 | 24.2 | -2.3 | 61.3* | 1.7
O=c1c2ccc(Cl)cc2nc(-c2cccc(C(F)(F)F)c2)n1O | . | . | 69.1* | -7.7 | . | .
COC(=O)[C@@]1(Cc2ccc(F)cc2)[C@H]2c3cc(C(=O)N(C)C)n(CCN4CCOCC4)c3C[C@H]2CN1C(=O)c1ccccc1 | . | . | . | . | . | 1.1
COc1cccc(-c2nnc3sc(-c4cccs4)nn23)c1 | 2.7 | 29.7 | -1.5 | -3.2 | 70.0* | 1.8
Cc1ccc(O)c(-c2cc(-c3cccc(F)c3)n[nH]2)c1 | 8.3 | . | 8.6 | 0.0 | . | 2.1*
SMILES | Calb biofilm kill | RORa activator | CD11b adhes inh | CD11b adhes enh | SF1 activator | MT1-MMP txn act
O=C(c1cc(-c2cccs2)on1)N1CCN(C(c2ccccc2)c2ccccc2)CC1 | -1.2 | . | -8.4 | 1.2 | . | .
CCCc1nnc(NC(=O)c2cccc(OC)c2)s1 | 4.4 | 57.2* | 4.0 | -1.2 | 37.1 | 1
O=c1c2c3c(sc2nc2n1CCCCC2)CCCCC3 | . | 55.3* | 3.0 | 0.8 | 42.1 | 1.5
Clc1ccc(Br)cc1-c1nc(-c2ccncc2)no1 | 0.0 | 16.3 | -11.6 | 68.1 | 44.0 | 1.5
O=C(NCCn1ccc2ccccc21)c1ccc2c(c1)OCO2 | 18.5 | 76.0* | -7.2 | 2.8 | 71.8* | 1.4
COc1ccc(-c2cc(-c3ccccc3O)[nH]n2)cc1OC | 10.8 | -9.1 | 12.8 | 0.4 | 23.4 | 1.2
CCn1c(O)c(/C=N/N=C/c2ccccc2)c2ccc(C3=NNC(=O)CC3)cc21 | 1.0 | . | -22.3 | 9.1 | . | 1.3
CCC(C)[C@H](NC(=O)Nc1cccc(Br)c1)C(=O)OC (stereo not given in full) | . | . | -6.2 | 1.1 | . | .
O=C(NCCC1=CCCCC1)C1CCN(C(=O)c2ccc(Br)cc2)CC1 | . | . | -13.5 | 0.5 | . | .
CCOC(=O)C1=C(C)N(CCCC(=O)N(Cc2ccc3c(c2)OCO3)C(C(=O)NC(C)(C)C)c2ccc3c(c2)OCO3)C(=O)NC1c1ccc(Br)cc1 (stereo not given) | . | . | . | . | . | 1.2
O=C(CSc1ncnc2ccccc12)N1CCCC1 | -14.4 | 54.7* | 9.7 | -1.9 | 18.3 | 1.4
CC1(C)NC(=O)N(CC(O)CN2CCCCC2)C1=O (stereo not given) | 1.4 | 8.6 | 3.9 | 3.6 | 50.8* | 1.1
O=C(NNC(=O)c1ccccc1Br)c1cccc(Cl)c1 | . | . | 2.8 | -0.3 | . | .
Cc1cccc(-c2nc(CSCC(=O)N3CCN(Cc4ccc5c(c4)OCO5)CC3)c(C)o2)c1 | 6.6 | -8.3 | 81.1* | -5.1 | -35.0 | 0.9
Cc1ccc(S(=O)(=O)/N=C2/C=C(C3C(=O)CC(C)(C)CC3=O)C(=O)c3ccccc32)cc1 | 1.5 | . | -3.8 | -0.7 | . | 2.1*
COc1cccc(-c2cc(N)nn2C(=O)Nc2ccc(Cl)cc2)c1 | . | 23.8 | 1.1 | 5.2 | 10.4 | 1.2
CCC1=C(OC(=O)N(CC)CC)N2C(=O)OC(=NCCOC)[C@]2(C)[C@H]2C1=CC[C@H]1C(=O)N(C)C(=O)[C@H]12 | . | . | . | . | . | 1.1
CCCCCCCCC[n+]1cccc2c3ccccc3ccc21 | . | . | 105.9* | -9.8 | . | .
Clc1ccc(OCCn2cnc3ccccc32)cc1 | . | 18.4 | -0.4 | -1.6 | -13.9 | 1.1
Nc1nonc1-c1nc2ccccc2[nH]1 | 5.2 | 31.7 | -4.4 | -0.4 | 21.8 | 1.1
COc1ccc2c(c1)c(C(=O)N/N=C/c1ccc(OC)c(OC)c1)c(C)n2C | . | . | 4.6 | 2.2 | . | .
COc1ccc(CCNC(=O)c2ccc(CN3CCOCC3)cc2)cc1 | 1.3 | -4.4 | 1.2 | -2.7 | 2.8 | 0.9
CCS(=O)(=O)NCc1csc(C)n1 | 0.2 | -12.2 | -8.9 | -2.3 | -6.0 | 1.1
OCC1CCCN(c2nc(CN3CCCCC3)nc3scc(-c4ccccc4)c23)C1 (stereo not given) | . | . | 4.0 | 2.0 | . | .
CCCC(=O)Nc1nc2ccc(OCC)cc2s1 | . | 49.1* | 6.0 | -5.6 | 50.5* | 1.5
O=C(CSc1nc2ccc([N+](=O)[O-])cc2[nH]1)NC1CCCCCC1 | . | . | 102.5* | -8.9 | . | .
COc1ccc(-c2cc(-c3cc(OC)ccc3O)[nH]n2)cc1 | -0.5 | . | -38.9 | 1.2 | . | 1.9
COC(=O)c1ccc(C(NC(=O)OCc2ccccc2)/C(C)=C/[C@@H](C)CO)cc1 (stereo not given in full) | . | . | . | . | . | 1.1
O=C(Cc1ccc(Br)cc1)c1ccc(O)cc1O | . | 37.2 | 77.5* | -4.3 | 83.6* | 1.5
